Beta apoptosis – blocks beta cell apoptosis | AID 435005 | INS-1E cytokine-induced death, ATP luminescence, 48 h; percent of positive-control rescue, neutral wells zero | protection from apoptosis, % (test concentration not listed) | 300,000 tested, 0.8% active;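 active = Every replicate reaches about 75%, or at least half do and their mean reaches it too, limit read from the data; inconclusive = At least half of replicates reach the limit but their mean does not; inactive = Under half of replicates reach the limit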;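 note: 0% = cytokine-treated negative control wells and 100% = positive control rescue; higher means more ATP so stronger rescue from cytokine killing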
UPR XBP1 act – activators of adaptive arm of unfolded protein response (XBP1); activation, % at 20 µM; 330,000 tested, 0.33% active; CHO-XBP1 luciferase reporter, IRE1-XBP1 UPR activation, luminescence; percent of tunicamycin response, DMSO as zero;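 active = versus positive control, 20 µM dose yields 30% or more activation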;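 note: 100% = tunicamycin at 10 µg/mL and 0% = DMSO only wells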
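Material: CHO-XBP1 cells stably carrying IRE1-XBP1-driven luciferase reporter | Medium: F12 with 10% serum | Compound dosing: 20 µM single concentration, DMSO 1% | Incubation: Overnight seeding at 37 °C, 6 h compound treatment at 37 °C | Detection: Steady-Glo luminescence read | Read-out basis: % activation of reporter signal versus tunicamycin and DMSO controls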
CHOP UPR activ – activators of apoptotic arm of unfolded protein response (CHOP) | activation, % at 10 µM | CHO-CHOP luciferase reporter, UPR activation, luminescence; percent of tunicamycin response over DMSO baseline | 330,000 tested, 0.34% active;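 active = at 10 µM dose, activation of 40% or more, normalized to positive control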;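 note: 100% = tunicamycin at 10 µg/mL and 0% = DMSO alone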
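Assay system: CHO-CHOP cells, stable luciferase reporter of PERK-eIF2a-CHOP signalling / Buffer or medium: F12 plus 10% serum / Compound dosing: one dose, 10 µM in 0.5% DMSO / Times: 6 h compound treatment, 37 °C / Technique: luciferase luminescence / Read-out: % reporter activation, DMSO baseline versus tunicamycin full activation / Benchmarks: tunicamycin and DMSO controls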
T cruzi repl – blocks replication of Trypanosoma cruzi. inhibition, % (no concentration beside the values). T. cruzi beta-gal in NIH3T3, luminescence, 90 h. 300,000 tested, 1.4% active;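 active = mean inhibition across valid replicates above about 55%, limit read from the data; inconclusive = mean below that limit but half or more replicates reach it; inactive = mean below it, under half of replicates reach it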;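 note: signal also drops with host cell toxicity which is not excluded here; 0% = plate median of DMSO wells and 100% = zero luminescence signal; higher percent means less beta-gal luminescence so fewer parasites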
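System – NIH/3T3 host cells with β-galactosidase reporter T. cruzi · Doses – single 50 nL compound addition per well in DMSO · Reagent – 5000 T. cruzi trypomastigotes/well · Medium – Low-serum DMEM with 2% FBS · Timing – ≥90 h infection period, 3 h prior cell attachment · Evaluation – parasite load inhibition, % · Technique – GalScreen luminescence, 60 min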
Mdm2 MdmX PPI – human Mdm2/MdmX binding inhibition; 330,000 tested, 3% active; AID 485346; SaOS-2 split-luciferase Mdm2/MdmX complementation, luminescence; inhibition, % at 8 µM;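 active = inhibition of at least 50% at 8 µM in the primary screen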
Target sequence (O15151 whole entry, looked up): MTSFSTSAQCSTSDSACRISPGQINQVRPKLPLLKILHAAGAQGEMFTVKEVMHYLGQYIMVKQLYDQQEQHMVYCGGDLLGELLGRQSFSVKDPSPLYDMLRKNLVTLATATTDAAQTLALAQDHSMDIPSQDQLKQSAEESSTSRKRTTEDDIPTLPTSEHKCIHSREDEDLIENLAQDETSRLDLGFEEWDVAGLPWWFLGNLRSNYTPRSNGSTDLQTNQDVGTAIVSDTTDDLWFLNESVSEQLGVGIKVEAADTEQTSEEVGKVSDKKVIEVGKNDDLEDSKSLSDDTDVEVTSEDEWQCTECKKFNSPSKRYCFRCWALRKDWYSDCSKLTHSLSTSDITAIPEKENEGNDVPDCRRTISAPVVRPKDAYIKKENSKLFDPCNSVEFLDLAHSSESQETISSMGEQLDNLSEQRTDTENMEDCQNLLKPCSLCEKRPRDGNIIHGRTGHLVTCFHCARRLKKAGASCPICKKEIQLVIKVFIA
Target sequence (Q00987 whole entry, looked up): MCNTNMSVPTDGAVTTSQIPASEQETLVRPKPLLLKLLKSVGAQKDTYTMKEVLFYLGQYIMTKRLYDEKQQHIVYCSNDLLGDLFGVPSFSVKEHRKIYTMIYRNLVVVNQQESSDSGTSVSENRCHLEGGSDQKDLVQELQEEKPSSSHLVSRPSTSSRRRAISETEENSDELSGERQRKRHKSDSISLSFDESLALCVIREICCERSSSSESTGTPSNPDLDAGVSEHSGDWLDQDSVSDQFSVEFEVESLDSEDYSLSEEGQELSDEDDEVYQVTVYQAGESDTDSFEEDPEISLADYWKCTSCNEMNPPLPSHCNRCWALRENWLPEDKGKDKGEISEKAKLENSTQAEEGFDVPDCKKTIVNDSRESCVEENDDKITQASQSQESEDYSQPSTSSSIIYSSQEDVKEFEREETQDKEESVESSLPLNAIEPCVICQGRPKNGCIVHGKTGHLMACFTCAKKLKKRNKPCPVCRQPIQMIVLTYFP
CSC inhib – blocks cancer stem cells. AID 2717. cancer stem cell-like cells viability, luminescence. inhibition, % at 7.5 µM. 300,000 tested, 1.1% active; in the data active = inhibition above about 75%; inconclusive = no clear call, values can overlap the other calls; tested in HMLE shEcad cells
Mdm2-MdmX conf – confirmation of human Mdm2/MdmX interaction inhibitors. shares compounds with Mdm2 MdmX PPI. Mdm2-MdmX binding, luminescent assay. inhibition, % at 8 µM. 10,000 tested, 55% active. AID 489028; in the data active = inhibition above about 40%
Full FLuc ctr – counter-screen for Mdm2/MdmX inhibitors: full-length luciferase | inhibition, % at 8 µM | 6,200 tested, 77% active | SaOS-2 full-length luciferase counterscreen, luminescence | AID 504607 | shares compounds with Mdm2 MdmX PPI;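 active = mean inhibition at 8 µM reaching about 37%, which flags the compound as non-specific, limit read from the data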;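 note: p53-null SaOS-2 cells with luciferase driven by a doxycycline-inducible promoter; compound on cells about two nights before reading with doxycycline added after day one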
The depositor's hits bear a star; ? = inconclusive; · = no result given. An excerpt weighted towards active compounds, which were near 5% of everything screened.

SMILES	Beta apoptosis	UPR XBP1 act	CHOP UPR activ	T cruzi repl	Mdm2 MdmX PPI	CSC inhib	Mdm2-MdmX conf	others
CC(NC(=O)/C(C#N)=C/c1ccc([N+](=O)[O-])o1)c1ccccc1 (stereo not drawn)	41	-12	-10	36	100*	·	33
S=C(Nc1ccc(Cl)c(Cl)c1)NC1CCCCC1	37	3	3	36	85*	66	50*	Full FLuc ctr=62*
Cc1ccc(S(=O)(=O)n2cc(-c3ccccc3)c3ccccc32)cc1	15	4	-1	·	63*	99*	57*	Full FLuc ctr=82*
O=c1oc2ccc(C#CC3(O)CCCCC3)cc2cc1-n1cc(-c2ccccn2)nn1	-7	-4	-4	·	1	·	·
O=C(Oc1ccccc1)N1CCOCC1	-2	-6	5	-17	27	-22	·
COc1ccc(Br)cc1/C=C/c1ccc2cccc(O)c2n1	20	4	6	44	51*	28	38
CCC(CC)NC(=O)Cc1ccccc1OC	-5	-2	-3	-14	13	-3	·
CN(C)CCCN(C(=O)c1ccc(S(=O)(=O)N2CCCCCC2)cc1)c1nc2c(F)cccc2s1	-7	0	3	33	18	-3	·
CCOc1cc(/C=N/NC(=O)c2cccc(S(=O)(=O)N3CCCC3)c2)ccc1OCC(=O)N(C)C	3	1	1	-7	8	-5	·
C=CCn1c(C)cc(C(=O)CN2NS(=O)(=O)c3ccccc3C2=O)c1C	31	-3	2	-4	64*	0	38
O=C(CSc1cn[nH]n1)Nc1ccccc1F	-6	-2	2	3	-3	-8	·
CC(=O)N1CCC(=NNC(=O)c2cc3ccccc3cc2O)CC1	-2	-4	1	-8	62*	-16	51*	Full FLuc ctr=58*
CCSc1nnc(NC(=O)NC(CC)(C(F)(F)F)C(F)(F)F)s1	39	5	-4	13	90*	99*	36	Full FLuc ctr=64*
C=CCn1c(SCC(=O)NC2CCCC2)nnc1-c1cccnc1	·	23	-1	1	6	-12	·
Cc1onc(-c2ccccc2Cl)c1-c1nc(-c2ccccn2)no1	-3	0	-2	20	19	10	·
COc1cccc(CNc2ncc(C(=O)Nc3cc(OC)c(OC)c(OC)c3)c(C)n2)c1	-2	0	0	-2	55*	35	57*	Full FLuc ctr=48*
COc1ccc(Nc2c3c(nc4ccccc24)CCC3)c(OC)c1	15	0	-1	30	47	15	·
O=C(Nc1cc(C(F)(F)F)ccc1-n1cncn1)c1ccc(F)cc1Cl	-2	-2	-2	·	-14	7	·
CC1=C(C(=O)OCc2ccc3c(c2)OCO3)C(c2ccc(O)c([N+](=O)[O-])c2)NC(=O)N1 (stereo not drawn)	-7	-5	-1	3	51*	·	35
COc1cc(C(=O)Nc2ccc(N3CCN(C(=O)c4ccc(C)cc4)CC3)cc2)cc(OC)c1OC	12	-5	2	-1	10	7	·
CCOC(=O)c1c(C)[nH]c(C(=O)OCC(=O)N2CCc3ccccc32)c1C	0	-2	0	-1	70*	-15	-10
COc1ccc(Cl)cc1NC(=O)Cn1nnc(C(=O)NCCc2ccc(OC)c(OC)c2)c1N	2	1	1	9	21	-7	·
O=C(CCc1nc(-c2ccccc2F)no1)Nc1ccc(Oc2ccccc2)cc1	1	-1	3	1	61*	57	23	Full FLuc ctr=52*
CCN1CCN(CCCNC(=O)c2cc3c(s2)-c2ccccc2OC3)CC1	-7	-1	-1	16	17	-10	·
O=C(Nc1ccccc1)c1cccc(NC(=O)c2ccco2)c1	-3	3	-1	-18	10	2	·
SMILES	Beta apoptosis	UPR XBP1 act	CHOP UPR activ	T cruzi repl	Mdm2 MdmX PPI	CSC inhib	Mdm2-MdmX conf	others
Cc1cccc(NS(=O)(=O)c2ccc(C)c(C(=O)OCC(=O)Nc3cc(C)on3)c2)c1	-4	-1	3	6	88*	10	76*	Full FLuc ctr=32
COc1cccc(-c2nc(Oc3cc(C)cc(C)c3)c3ccccc3n2)c1O	-1	2	1	-4	64*	8	30
COCCNS(=O)(=O)c1ccc(C)c(C)c1C	-1	1	0	-7	10	-13	·
CCN1CCN(CCCNC(=O)c2ccc(/C=C3/Sc4ccccc4N(Cc4ccccc4F)C3=O)cc2)CC1	4	3	5	57*	94*	104*	74*	Full FLuc ctr=24
Cc1ccc(C(=O)NCC(=O)O)o1	-2	-2	0	-5	-5	-7	·
Cc1ccc(NC(=O)COC(=O)c2cc(=O)c3cc(F)ccc3o2)cc1	·	-2	3	·	19	·	·
COc1ccc(-n2c(C)c(C(C)=O)c3cc(OC(C)=O)ccc32)cc1	8	-2	-1	5	82*	10	86*	Full FLuc ctr=6
Cc1ccc(-c2nn3c(C)nnc3c3ccccc23)cc1S(=O)(=O)NC(C)c1ccccc1 (stereo not drawn)	34	7	5	29	62*	-3	30
Cc1c(CCOC(=O)c2cc([N+](=O)[O-])cc([N+](=O)[O-])c2)sc[n+]1CCCCS(=O)(=O)[O-]	-4	3	-2	10	-3	-3	·
O=C(NCc1ccc(Cl)cc1)C1CCC(=O)N(C2CCCCCC2)C1 (stereo not drawn)	·	-3	2	-4	6	-1	·
Cc1cc(C(C#N)c2ccc(Cl)cc2)c(Cl)cc1NC(=O)c1cc(I)cc(I)c1O (stereo not drawn)	7	1	0	-12	54*	96*	12
COc1ccc(C(=O)O/N=C(\N)c2ccccn2)cc1	4	-12	-9	-6	97*	10	94*	Full FLuc ctr=24
CCC(C(=O)Oc1c(C(C)C)cccc1C(C)C)c1ccccc1 (stereo not drawn)	4	-4	1	·	4	17	·
CN(C)c1ccc(N2C(=NC(=O)CC3CCCCC3)SC3CS(=O)(=O)CC32)cc1 (stereo not drawn)	-3	-2	0	-11	24	-12	·
CC1=NN(c2ccc(Br)cc2)C(=O)/C1=C/c1cccs1	9	-3	-2	-9	11	·	·
COc1cccc2sc(N(CCCN(C)C)C(=O)c3ccc(S(=O)(=O)N4CCc5ccccc5C4)cc3)nc12	1	6	8	47	62*	-1	23
